# From PubChem
# VIM-2 inh: VIM-2 metallo-beta-lactamase inhibitors, primary screen, biochemical, epi-absorbance readout, Pseudomonas aeruginosa enzyme; purified VIM-2, nitrocefin hydrolysis, epi-absorbance fluorescence; inhibition, % at 5.6 µM; 0.89% of 290,000 active; AID 1527, 2009;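 active = inhibition above the mean of all tested compounds plus 3 SD, cutoff set per screening run, cut at about 7.5% in these data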;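 also: red hydrolysis product quenches plate fluorescence so inhibitors raise well fluorescence; 0% = enzyme with DMSO and 100% = DMSO without enzyme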
# IMP-1 inh: IMP-1 metallo-beta-lactamase inhibitors, primary screen, biochemical, epi-absorbance readout, Pseudomonas aeruginosa enzyme; AID 1556, 2009; inhibition, % at 5.6 µM; purified IMP-1, nitrocefin hydrolysis, epi-absorbance fluorescence; metallo-beta-lactamase IMP-1 (Pseudomonas aeruginosa); 0.45% of 290,000 active;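 active = inhibition above the mean plus 3 SD of all compounds in the same screening run, cut at about 4.5% in these data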;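 also: 0% = IMP-1 with DMSO and 100% = DMSO wells lacking enzyme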
#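 System: Purified IMP-1 | Read-out basis: Percent enzyme inhibition | Controls: IMP-1 with DMSO as 0%, enzyme-free DMSO as 100% | Replicates: One well per compound | Doses: 5.6 µM nominal single concentration | Detection: Epi-absorbance fluorescence, 480 nm excitation, 530 nm emission | Incubation: 25 °C, 15 min preincubation, 25 min reaction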
# Mot1-301 SUMO: yeast Mot1-301 growth rescue at high temperature, primary screen, SUMOylation pathway inhibitor project, S. cerevisiae, ATP luminescence, 38.5C | 1% of 320,000 active | S. cerevisiae Mot1-301 growth rescue; percent above DMSO median, 100 means doubled | growth rescue, % at 18.8 µM | AID 2716, 2010;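 active = every valid replicate shows activation above 250% relative to neutral control wells; inactive = the rest, any valid replicate at or below 250%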;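 also: OY570 slx delta 5 strain wells were the positive control but not used for scaling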
# PolyA inh: polyadenylation inhibitors in yeast reporter cells, primary screen, luminescence, S. cerevisiae; S. cerevisiae SKY197-pL101 polyadenylation reporter, beta-gal luminescence; efflux-impaired pdr1/pdr3 knockout yeast; score 100 = 6 SD above DMSO; activity score, % at 12 µM; 0.02% of 300,000 active; AID 1875, 2009;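 active = lowest replicate activity score at least 50, where 100 means six control SD above control mean; inconclusive = lowest score under 50 but half or more replicates reach 50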;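 also: yeast exposed to compound for 9 h at 30 °C; higher score means more reporter readthrough which indicates perturbed polyadenylation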
# NALP3 yeast inh: NALP3 inflammasome inhibitors in reconstituted yeast, primary screen, luminescence, uHTS. Yeast reconstituted NLRP3/ASC/caspase-1, beta-gal luminescence, 24 h. inhibition, % at 10 µM. 0.39% of 330,000 active. AID 2825, 2010;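 active = inhibition of 50% or more; inactive = inhibition below 50%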;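 also: plate controls were induced DMSO wells for no effect and uninduced yeast grown without galactose for full effect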
# NALP1 yeast inh: NALP1 inflammasome inhibitors in reconstituted yeast, colorimetric, S. cerevisiae, triplicate retest | S. cerevisiae NALP1/ASC/caspase-1 growth, X-gal OD620, 72 h | AID 2071, 2009 | 0.61% of 280,000 active | inhibition, % at 10 µM; in the data active = inhibition mostly above about 24%, no sharp cut-off; inactive = mostly below about 32%
# An asterisk follows results filed as active; i = inactive; ? = inconclusive; / = no result shown. Hits are enriched below; roughly 2.9% of the tested compounds scored in any of these assays.
SMILES,VIM-2 inh,IMP-1 inh,Mot1-301 SUMO,PolyA inh,NALP3 yeast inh,NALP1 yeast inh
CCOC(=O)C1(Cc2ccccc2)CCCN(S(=O)(=O)N(C)C)C1 (stereo not drawn),-1.6,-3.4,-14.3,-3.6,22.9,10.6
COc1ccc(S(=O)(=O)N2CCCCC2)cc1NC(=O)CSc1nnc(C2CC2)n1C,/,/,6.0,/,11.3,/
NC(=O)c1sc2nc(-c3ccco3)ccc2c1N,11.4*,1.0,-4.1,-5.8,24.7,-8.3
CC(C)Oc1ccc(CNC(=O)Cn2c(=O)c3cccn3c3cccnc32)cc1,-2.2,-4.0,3.2,14.3,6.7,2.5
CCOc1ccc(S(=O)(=O)N(C)CC(=O)NC2CC2)cc1,-2.2,-0.3,158.9,-9.4,12.8,10.5
Cc1ccc(C(=O)Nc2nc3ccccc3s2)s1,-2.5,-2.4,-5.2,8.1,45.1,0.2
Nc1nc(-c2ccc3c(c2)CCCC3)c(CC(=O)O)s1,3.2,0.6,109.3,-4.4,8.1,37.2*
Cc1ccc(OCCCCNC2CCCCC2)c(C)c1,-1.8,-1.7,29.0,-5.7,23.9,44.4*
CC(C)C(NC(=O)c1c(F)cccc1F)C(=O)NCc1ccc(S(=O)(=O)N2CCOCC2)cc1 (stereo not drawn),/,/,6.3,/,10.8,/
O=C(Nc1ccccc1F)C1CCN(S(=O)(=O)c2cccc3nonc23)CC1,0.9,0.7,16.4,-9.9,-1.1,24.4
O=C(NCc1ccco1)/C(=C/c1ccccc1F)NC(=O)c1ccccc1,-1.4,0.1,-3.2,-1.5,15.0,27.7
Cc1cc(-c2ccc(C)c(S(=O)(=O)Nc3cc(C)on3)c2)on1,-1.8,-2.1,259.5,6.0,2.0,18.5
O=c1[nH]c(CN2CCOCC2)nc2ccccc12,-5.2,-4.5,-4.6,7.7,-0.3,24.0*
CCn1c(/C=C/c2c[nH]c3ccccc23)nc2ccccc2c1=O,-5.6,-4.2,43.0,-5.3,3.1,3.5
CCCN(CCC)C(=O)Cn1c(=O)n(CCCCC(=O)NCc2ccco2)c(=O)c2ccccc21,-2.8,-2.8,294.4*,8.9,13.9,49.6
Cc1cc(C)c(Cc2c(C)nc3c(C(=O)NCc4ccco4)cnn3c2C)c(C)c1,-3.5,-5.1,-8.4,-12.3,23.1,41.7*
Cc1ccc(NC(=O)c2cnn(-c3ccccc3)c2C)cc1,-1.6,-4.4,-7.2,5.1,27.7,3.8
COc1ccccc1CC(=O)N1CCN(c2ccccn2)CC1,-0.9,5.9*,-1.5,10.6,32.2,2.6
Cc1ccc(S(=O)(=O)N(Cc2cc3cc4c(cc3[nH]c2=O)OCCO4)CC2CCCO2)cc1 (stereo not drawn),-3.5,-0.5,332.0*,-9.8,24.1,-26.2
CC(=O)c1c(COC(=O)c2ccc(Cl)cc2)nc2ccccc2[n+]1[O-],-3.3,-3.9,-13.0,90.1*,18.1,24.0
O=C(CCN1CCCCC1=O)NC1CCCc2c1cnn2-c1ccccc1F (stereo not drawn),-2.2,-5.1,551.3,16.1,-2.8,-13.6
COC(=O)c1ccccc1NC1OC(=O)c2ccccc21 (stereo not drawn),-3.0,-3.5,18.5,7.8,18.6,16.4
N=c1sccn1CC(=O)Nc1ccccc1Oc1ccccc1,-2.5,-3.3,-15.7,-5.7,17.5,38.0*
CCCN(CCC)CCCNC(=O)c1cc2c(=O)[nH]c3ccccc3c2s1,9.7*,-4.6,-12.8,-3.2,6.5,7.2
COc1ccccc1/C=C/C=C1\Oc2c(ccc(O)c2CN(C)C)C1=O,1.7,9.1*,7.7,-0.6,4.3,12.1
SMILES,VIM-2 inh,IMP-1 inh,Mot1-301 SUMO,PolyA inh,NALP3 yeast inh,NALP1 yeast inh
CSc1nc2sc3c(c2c(=O)n1C)CCC3,7.7*,2.0,189.8,3.8,32.9,8.4
COC(=O)C1Sc2[nH]c(=O)sc2C2c3ccccc3OC(=O)C12 (stereo not drawn),-0.6,0.5,15.0,14.0,12.8,1.0
COc1ccccc1CNC(=O)[C@H](C)NC(=O)C1CCN(C(=O)[C@@H](N)CCSC)CC1,-2.3,-1.6,-5.7,-19.7,-2.4,15.3
CCOC(=O)c1ccc(-c2c(-c3ccc4c(c3)OCO4)noc2C)cc1F,-1.6,-2.7,-7.7,11.0,22.5,13.3
COc1ccc(C(=O)C[n+]2cccc3cc(C)ccc32)cc1,0.7,5.9*,15.5,2.7,5.9,/
O=S(=O)(c1ccc(Cl)s1)N1CCC(Cc2ccccc2)CC1,-4.9,-2.9,4.8,-20.7,8.8,40.4*
O=C(Nc1cccnc1)c1cccnc1Cl,-0.1,-2.6,339.3*,1.3,-12.9,-6.7
c1ccc(-c2nnc3sc(-c4ccncc4)nn23)cc1,9.0*,-2.8,18.3,-4.3,7.2,-3.2
S=c1[nH]c(-c2ccccc2)cn1/N=C/c1ccccc1Br,-3.5,-2.5,13.9,-17.6,19.2,2.7
COc1cc(OC)cc(C(=O)NCC(=O)OCC(=O)/C=C2/N(C)c3ccccc3C2(C)C)c1,0.1,-1.3,77.2,9.8,-1.8,28.7
COc1ccc(CNC(=O)[C@@H](C)NC(=O)C2CCN(C(=O)[C@@H](N)CCSC)CC2)cc1,-3.7,-2.5,612.2*,-0.1,0.9,17.0
CC(C)C(=O)N[C@H]1CCC2C3CC=C4C[C@@H](O)CC[C@]4(C)C3CC[C@@]21C (stereo partly drawn),/,/,25.1,/,24.9,/
CCOC(=O)C(C)(C)Oc1cccc2c1S(=O)(=O)c1ccccc1-2,/,/,2.0,-3.5,19.8,/
Oc1ccc2ccccc2c1/C=N/Nc1nnc(-c2ncc[nH]2)c2ccccc12,-3.7,35.6*,46.2,-0.2,23.5,1.7
C#CCOC(=O)c1ccc(-n2cncn2)nc1,-3.2,-1.3,-6.5,-0.6,10.1,42.4*
Cc1ccc(Nc2cc(C)c3c(O)cccc3n2)cc1C,3.3,-0.3,53.3,-1.0,27.1,/
Cc1ncoc1C(=O)N1CCc2c([nH]c3ccccc23)C1c1ccccc1F (stereo not drawn),-3.7,-1.9,-10.3,13.2,21.0,6.7
